Laboratory results reported in ChEMBL document CHEMBL1145978, “New N-n-propyl-substituted 3-aryl- and 3-cyclohexylpiperidines as partial agonists at the D4 dopamine receptor” (J Med Chem, 2003).

Assays:
[1] = biological target: T1, D(2) dopamine receptor (Bos taurus, UniProt P20288); experiment: Affinity for Dopamine receptor D2 using [3H]YM-09151-2 was carried out on bovine retinal membrane preparations (high-affinity); design: species or system Retina
Outline: (§1)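 Retinal membranes were prepared in Tris/EDTA/Ca/Mg/K/NaCl saline, pH 7.4, at about 4 mg wet tissue/mL. They were incubated with 0.1 nM [3H]-YM-09-151-2 at 30 °C for 60 min, in duplicate, with 2 mM DA defining nonspecific binding, followed by rapid filtration. Displacement curves were fitted to a two-site model, giving high- and low-affinity Ki from IC50 using Kd 0.4 nM.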

[2] = biological target: D(1A) dopamine receptor (Bos taurus, UniProt Q95136); experiment: Affinity for Dopamine receptor D1 using [3H]SCH-23390 was carried out on bovine retinal membrane preparations; design: species or system Retina
Outline: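 Bovine retinal membranes were homogenized in Tris 50 mM, EDTA 1, CaCl2 1.5, MgCl2 4, KCl 5, NaCl 120 mM, pH 7.4, and used at about 4 mg wet tissue/mL. They were incubated with 0.5 nM [3H]-SCH23390 for 20 min at 30 °C, in duplicate. Nonspecific binding was set with 2 mM DA, and bound ligand was separated by vacuum filtration. Ki was derived from IC50 using Kd 2 nM.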

[3] = biological target: T1, D(2) dopamine receptor; experiment: Affinity for Dopamine receptor D2 using [3H]YM-09151-2 was carried out on bovine retinal membrane preparations (low-affinity); design: species or system Retina; outline: as §1
[4] = biological target: T1, D(2) dopamine receptor; experiment: Affinity for Dopamine receptor D2 using [3H]-YM-09151-2 was carried out on bovine striatal membrane preparations; design: species or system Striatum
Outline: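 Competition binding on bovine striatal membranes: homogenised in Tris 50, EDTA 1, CaCl2 1.5, MgCl2 4, KCl 5, NaCl 120 mM, pH 7.4; centrifuged 48 000 g, 20 min, 4 °C, washed, used at ~1.25 mg wet tissue/mL. 0.1 nM [3H]-YM-09-151-2 (Kd 0.4 nM), 60 min at 30 °C, duplicates; nonspecific with 2 mM DA; vacuum filtration; Ki from IC50.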

Chain of D(1A) dopamine receptor (Q95136 whole entry): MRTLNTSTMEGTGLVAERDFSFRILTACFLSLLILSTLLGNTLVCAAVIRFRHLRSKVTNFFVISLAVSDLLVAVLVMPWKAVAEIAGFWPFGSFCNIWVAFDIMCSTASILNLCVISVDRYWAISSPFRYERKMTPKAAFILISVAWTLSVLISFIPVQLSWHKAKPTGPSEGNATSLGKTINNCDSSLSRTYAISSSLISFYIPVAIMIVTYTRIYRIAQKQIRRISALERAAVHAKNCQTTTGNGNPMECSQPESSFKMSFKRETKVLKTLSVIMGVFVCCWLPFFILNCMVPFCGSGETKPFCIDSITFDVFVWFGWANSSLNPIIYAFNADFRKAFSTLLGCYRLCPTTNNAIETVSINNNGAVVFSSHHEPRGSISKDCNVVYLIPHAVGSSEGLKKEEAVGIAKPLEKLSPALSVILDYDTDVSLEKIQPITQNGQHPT
T1 sequence (P20288 whole entry): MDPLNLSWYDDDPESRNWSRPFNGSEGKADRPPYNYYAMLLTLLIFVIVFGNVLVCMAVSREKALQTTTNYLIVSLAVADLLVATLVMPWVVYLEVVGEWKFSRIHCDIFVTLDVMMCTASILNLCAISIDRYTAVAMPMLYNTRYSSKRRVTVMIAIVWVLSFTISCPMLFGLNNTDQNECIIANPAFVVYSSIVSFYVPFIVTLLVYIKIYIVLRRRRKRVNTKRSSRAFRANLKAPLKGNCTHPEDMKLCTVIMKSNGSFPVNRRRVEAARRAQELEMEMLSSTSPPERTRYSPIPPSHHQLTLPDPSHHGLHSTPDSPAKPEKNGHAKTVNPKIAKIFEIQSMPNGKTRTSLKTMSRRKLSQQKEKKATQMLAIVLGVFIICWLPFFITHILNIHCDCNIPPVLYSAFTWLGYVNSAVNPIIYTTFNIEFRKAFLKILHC

SMILES	Ki [1] [µM]	Ki [2] [µM]	Ki [3] [µM]	Ki [4] [µM]
CCCN1CCCC(C2CCCCC2C)C1 (centres undefined)	0.026	> 10	43.2	0.42
CCCN1CCCC(C2CCCCC2)C1 (centres undefined)	0.004	> 10	24.9	14.4
CCCN1CCCC(c2ccc(C)cc2)C1 (centres undefined)	0.044	> 10	35.4	13.8
CCCN1CCCC(c2cccc(C)c2)C1 (centres undefined)	0.042	> 10	15.9	
CCCN1CCCC(c2ccccc2)C1 (centres undefined)	0.039	> 10	43.7	10.8
CCCN1CCCC(C2CCC(C)CC2)C1 (centres undefined)	0.004	> 10	64	20
CCCN1CCCC(C2CCCC(C)C2)C1 (centres undefined)	0.005	> 10	27	10
CCCN1CCCC(c2ccccc2C)C1 (centres undefined)	0.449	> 10	26.7	1.51
CCCN1CCCC(c2ccc(C)c(C)c2)C1 (centres undefined)	0.027	> 10	7.6	8.1
Cc1cccc(C(=O)NCN2CCN(c3ccccc3C#N)CC2)c1 [PD-168,077]	0.025	> 10	6.3	18.3
